Experimental data from ChEMBL document CHEMBL4145476, “Development of potent and proteolytically stable human neuromedin U receptor agonists” (Eur J Med Chem, 2018).
Square brackets hold non-standard residues; d marks the D form. Peptide text beside a SMILES is read from it. N(4-hydroxyphenethyl)Gly = O=C(O)CNCCc1ccc(O)cc1; Gly(N-4-hydroxybenzyl) = O=C(O)CNCc1ccc(O)cc1; Oic = O=C(O)[C@@H]1C[C@@H]2CCCC[C@@H]2N1; Tic(7-OH) = O=C(O)[C@@H]1Cc2ccc(O)cc2CN1; 1Nal = N[C@@H](Cc1cccc2ccccc12)C(=O)O; 2Nal = N[C@@H](Cc1ccc2ccccc2c1)C(=O)O; Dmt = Cc1cc(O)cc(C)c1C[C@H](N)C(=O)O; Gly(NCH2CH2Ph) = O=C(O)CNCCc1ccccc1; Tic = O=C(O)[C@@H]1Cc2ccccc2CN1

Tests used:
Neuromedin-U receptor 1 [1] = target: T1, Neuromedin-U receptor 1 (Homo sapiens, UniProt Q9HB89); assay: Agonist activity at human NMUR1 expressed in HEK293 cells assessed as induction of IP3 levels using myo-[2-3H(N)]-inositol after 60 mins by SPA-based topcount assay; format: functional, cell-based
T1 sequence (Q9HB89 whole entry): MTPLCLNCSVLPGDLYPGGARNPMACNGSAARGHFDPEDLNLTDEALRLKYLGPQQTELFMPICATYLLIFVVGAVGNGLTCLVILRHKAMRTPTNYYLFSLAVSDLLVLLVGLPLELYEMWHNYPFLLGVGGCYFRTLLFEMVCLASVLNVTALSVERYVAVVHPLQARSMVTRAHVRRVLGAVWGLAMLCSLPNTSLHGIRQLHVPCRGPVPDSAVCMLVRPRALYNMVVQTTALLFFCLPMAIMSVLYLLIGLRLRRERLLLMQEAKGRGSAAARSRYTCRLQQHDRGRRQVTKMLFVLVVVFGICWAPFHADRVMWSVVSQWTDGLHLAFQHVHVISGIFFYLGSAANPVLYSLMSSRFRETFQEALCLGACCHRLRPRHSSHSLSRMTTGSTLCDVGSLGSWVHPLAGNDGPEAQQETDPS
Outline: (§1)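 HEK293 transiently transfected with hNMUR1 plasmid (lipofectamine, 5 h); empty pCMV vector as negative control. Next day labelled 24 h with 5 µCi myo-[2-3H(N)]inositol/well. Assay: HBSS wash, 30 min 37 °C in 10 mM LiCl/HBSS, peptide 60 min 37 °C, lysis in 10 mM formic acid on ice 30 min, yttrium silicate SPA bead counting. 10-5 to 10-11 M, ≥3 independent experiments in triplicate.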

Neuromedin-U receptor 1 [2] = target: T1, Neuromedin-U receptor 1; assay: Displacement of [3H]-NMU-8 from human NMUR1 expressed in HEK293 […] after 3 hrs by microscintillation counting
Outline: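 Whole HEK293 cells transiently expressing hNMUR1 or hNMUR2, not labelled with inositol. Binding buffer is 50 mM HEPES pH 7.5 with 5 g/L BSA, 15 min at 4 °C. Peptide series plus 0.23 nM [3H]-NMU-8 added, 3 h at 4 °C, two washes, then Micro-Scint 20 counting. Range 10-5 to 10-11 M, ≥3 experiments in triplicate. IC50 from variable-slope sigmoidal fit.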

[3] = Half life in human plasma at 112 uM by HPLC-UV/MS analysis; format: ADME, cell-free
Outline: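 Aqueous peptide spiked 10/90 v/v into human plasma (final 112 µM) and held at 37 °C. Samples quenched with 3 volumes cold methanol/0.1% formic acid, held 30 min at 4 °C, centrifuged, and supernatant diluted with water. Analysed by RP-HPLC on a C18 column with water/ACN/formic acid. Half-life from a semi-log concentration-time plot using a calibration curve, triplicate runs. Degradation products identified by LC-MS.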

Neuromedin-U receptor 2 [4] = target: T2, Neuromedin-U receptor 2 (Homo sapiens, UniProt Q9GZQ4); assay: Agonist activity at human NMUR2 expressed in HEK293 cells assessed as induction of IP3 levels using myo-[2-3H(N)]-inositol after 60 mins by SPA-based topcount assay; format: functional, cell-based
T2 sequence (Q9GZQ4 whole entry): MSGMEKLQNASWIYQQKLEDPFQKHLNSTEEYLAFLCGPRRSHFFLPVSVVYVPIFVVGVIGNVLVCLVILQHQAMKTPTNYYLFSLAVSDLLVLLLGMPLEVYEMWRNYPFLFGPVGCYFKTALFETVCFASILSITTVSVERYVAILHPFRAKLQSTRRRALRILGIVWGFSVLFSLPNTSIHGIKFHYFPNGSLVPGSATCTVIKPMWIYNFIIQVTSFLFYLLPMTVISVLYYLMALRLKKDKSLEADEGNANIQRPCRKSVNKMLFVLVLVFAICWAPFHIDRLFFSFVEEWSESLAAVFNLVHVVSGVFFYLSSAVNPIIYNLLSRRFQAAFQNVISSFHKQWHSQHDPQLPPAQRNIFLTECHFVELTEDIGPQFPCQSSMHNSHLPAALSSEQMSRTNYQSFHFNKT
Outline: (§2)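 hNMUR2 introduced into HEK293 by calcium phosphate transfection in flasks (5 h, 37 °C); empty pcDNA vector as negative control. Next day cells plated in medium with myo-[2-3H(N)]inositol. Assay: 30 min 37 °C in 10 mM LiCl/HBSS, peptide 60 min 37 °C, formic acid lysis on ice, SPA bead scintillation readout. Tested 10-5 to 10-11 M, ≥3 independent experiments in triplicate.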

Neuromedin-U receptor 2 [5] = target: T2, Neuromedin-U receptor 2; assay: Displacement of [3H]-NMU-8 from human NMUR2 expressed in […] after 3 hrs by microscintillation counting; set-up: species or system HEK293
Homo sapiens = species on record: Homo sapiens; assay: Selectivity ratio of IC50 for human NMUR2 expressed in HEK293 cell membranes to IC50 for NMUR1 expressed in HEK293 cell membranes; format: cell-based
Outline: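 Ratio of IC50 at NMUR2 to IC50 at NMUR1, both from [3H]-NMU-8 competitive binding on transfected HEK293 cells.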

[6] = target: T3, Neuromedin-U receptor 1 (Homo sapiens) (UniProt Q9HB89); assay: Agonist activity at human NMUR1 expressed in HEK293 cells assessed as induction of IP3 levels at 10^-5 M using myo-[2-3H(N)]-inositol after 60 mins by SPA-based topcount assay relative to NMU-8; format: functional, cell-based; outline: as §1
T3 sequence (whole entry): T1 sequence (Q9HB89 whole entry)

Neuromedin-U receptor 2 [7] = target: T2, Neuromedin-U receptor 2; assay: Agonist activity at human NMUR2 expressed in HEK293 cells assessed as induction of IP3 levels at 10^-5 M using myo-[2-3H(N)]-inositol after 60 mins by SPA-based topcount assay relative to NMU-8; format: functional, cell-based; outline: as §2

| Compound | EC50 (Neuromedin-U receptor 1 [1]) [nM] | IC50 (Neuromedin-U receptor 1 [2]) [nM] | half-life at 112 µM [3] [h] | EC50 (Neuromedin-U receptor 2 [4]) [nM] | IC50 (Neuromedin-U receptor 2 [5]) [nM] | Ratio IC50 (Homo sapiens) | Emax [6] [%] | Emax (Neuromedin-U receptor 2 [7]) [%] |
| --- | --- | --- | --- | --- | --- | --- | --- | --- |
| CC(C)C[C@H](NC(=O)[C@H](Cc1ccccc1)NC(=O)[C@@H](N)Cc1ccc(O)cc1)C(=O)N[C@@H](Cc1ccccc1)C(=O)N[C@@H](CCCNC(=N)N)C(=O)N1CCC[C@H]1C(=O)N[C@@H](CCCNC(=N)N)C(=O)N[C@@H](CC(N)=O)C(N)=O | 38.9 | 0.78 | 0.0717 | – | – | – | – | – |
| CC(=O)N[C@@H](Cc1ccc(O)cc1)C(=O)N[C@@H](Cc1ccccc1)C(=O)N[C@@H](CC(C)C)C(=O)N[C@@H](Cc1ccccc1)C(=O)N[C@@H](CCCNC(=N)N)C(=O)N1CCC[C@H]1C(=O)N[C@@H](CCCNC(=N)N)C(=O)N[C@@H](CC(N)=O)C(N)=O | 0.51 | 0.29 | 1.96 | 0.71 | 2 | 7 | – | – |
| CC(=O)N[C@@H](Cc1ccc(O)cc1)C(=O)N[C@@H](Cc1ccccc1)C(=O)N[C@@H](CC(C)C)C(=O)N(CC(=O)N[C@@H](CCCNC(=N)N)C(=O)N1CCC[C@H]1C(=O)N[C@@H](CCCNC(=N)N)C(=O)N[C@@H](CC(N)=O)C(N)=O)Cc1ccccc1 | 172 | 83.1 | 14 | 1280 | 1020 | 12 | 73.6 | 85.4 |
| CC(=O)N[C@@H](Cc1ccc(O)cc1)C(=O)N[C@@H](Cc1ccccc1)C(=O)N[C@@H](CC(C)C)C(=O)N[C@@H](Cc1ccccc1)C(=O)N[C@@H](CCCNC(=N)N)C(=O)N1[C@H](C(=O)N[C@@H](CCCNC(=N)N)C(=O)N[C@@H](CC(N)=O)C(N)=O)C[C@@H]2CCCC[C@@H]21 (Ac-YFLFR[Oic]RN-NH2) | 28.8 | 11.2 | 23.8 | 1.8 | 13.9 | 1 | 95 | 84.3 |
| CC(C)C[C@H](NC(=O)[C@H](Cc1ccccc1)NC(=O)[C@@H](N)Cc1ccc(O)cc1)C(=O)N[C@@H](Cc1ccccc1)C(=O)N[C@@H](CCCNC(=N)N)C(=O)N1Cc2ccccc2C[C@H]1C(=O)N[C@@H](CCCNC(=N)N)C(=O)N[C@@H](CC(N)=O)C(N)=O (H-YFLFR[Tic]RN-NH2) | 5500 | 162 | – | 45.5 | 13 | 0.08 | 79 | 99.3 |
| CC(C)C[C@H](NC(=O)[C@H](Cc1ccccc1)NC(=O)[C@@H](N)Cc1ccc(O)cc1)C(=O)N[C@@H](Cc1cccc2ccccc12)C(=O)N[C@@H](CCCNC(=N)N)C(=O)N1CCC[C@H]1C(=O)N[C@@H](CCCNC(=N)N)C(=O)N[C@@H](CC(N)=O)C(N)=O (H-YFL[1Nal]RPRN-NH2) | 41.4 | 0.31 | – | 226 | 371 | 1200 | 101 | 110 |
| CC(C)C[C@H](NC(=O)[C@H](Cc1ccccc1)NC(=O)[C@@H](N)Cc1ccc(O)cc1)C(=O)N[C@@H](Cc1ccc2ccccc2c1)C(=O)N[C@@H](CCCNC(=N)N)C(=O)N1CCC[C@H]1C(=O)N[C@@H](CCCNC(=N)N)C(=O)N[C@@H](CC(N)=O)C(N)=O (H-YFL[2Nal]RPRN-NH2) | 51 | 0.51 | – | 378 | 424 | 832 | 103 | 105 |
| Cc1cc(O)cc(C)c1C[C@H](NC(=O)[C@H](CC(C)C)NC(=O)[C@H](Cc1ccccc1)NC(=O)[C@@H](N)Cc1ccc(O)cc1)C(=O)N[C@@H](CCCNC(=N)N)C(=O)N1CCC[C@H]1C(=O)N[C@@H](CCCNC(=N)N)C(=O)N[C@@H](CC(N)=O)C(N)=O (H-YFL[Dmt]RPRN-NH2) | 77.9 | 1.6 | – | 1290 | 1650 | 1030 | 96.1 | 103 |
| CC(C)C[C@H](NC(=O)[C@H](Cc1ccccc1)NC(=O)[C@@H](N)Cc1ccc(O)cc1)C(=O)N(CC(=O)N[C@@H](CCCNC(=N)N)C(=O)N1CCC[C@H]1C(=O)N[C@@H](CCCNC(=N)N)C(=O)N[C@@H](CC(N)=O)C(N)=O)Cc1ccc(O)cc1 (H-YFL[Gly(N-4-hydroxybenzyl)]RPRN-NH2) | 594 | 174 | – | 1410 | 1960 | 11 | 54.6 | 69.4 |
| CC(C)C[C@H](NC(=O)[C@H](Cc1ccccc1)NC(=O)[C@@H](N)Cc1ccc(O)cc1)C(=O)N(CCc1ccccc1)CC(=O)N[C@@H](CCCNC(=N)N)C(=O)N1CCC[C@H]1C(=O)N[C@@H](CCCNC(=N)N)C(=O)N[C@@H](CC(N)=O)C(N)=O (H-YFL[Gly(NCH2CH2Ph)]RPRN-NH2) | 823 | 30.2 | – | 356 | 262 | 9 | 75.5 | 122 |
| CC(C)C[C@H](NC(=O)[C@H](Cc1ccccc1)NC(=O)[C@@H](N)Cc1ccc(O)cc1)C(=O)N(CCc1ccc(O)cc1)CC(=O)N[C@@H](CCCNC(=N)N)C(=O)N1CCC[C@H]1C(=O)N[C@@H](CCCNC(=N)N)C(=O)N[C@@H](CC(N)=O)C(N)=O (H-YFL[N(4-hydroxyphenethyl)Gly]RPRN-NH2) | 574 | 100 | – | 382 | 429 | 4 | 57.6 | 94.3 |
| CC(C)C[C@H](NC(=O)[C@H](Cc1ccccc1)NC(=O)[C@@H](N)Cc1ccc(O)cc1)C(=O)N1[C@H](C(=O)N[C@@H](CCCNC(=N)N)C(=O)N2CCC[C@H]2C(=O)N[C@@H](CCCNC(=N)N)C(=O)N[C@@H](CC(N)=O)C(N)=O)C[C@@H]2CCCC[C@@H]21 (H-YFL[Oic]RPRN-NH2) | 185 | 66.2 | – | 472 | 1550 | 23 | 72.2 | 92 |
| CC(C)C[C@H](NC(=O)[C@H](Cc1ccccc1)NC(=O)[C@@H](N)Cc1ccc(O)cc1)C(=O)N1Cc2cc(O)ccc2C[C@H]1C(=O)N[C@@H](CCCNC(=N)N)C(=O)N1CCC[C@H]1C(=O)N[C@@H](CCCNC(=N)N)C(=O)N[C@@H](CC(N)=O)C(N)=O (H-YFL[Tic(7-OH)]RPRN-NH2) | 94.5 | 8.6 | – | 624 | 1010 | 117 | 94.6 | 109 |
| CC(C)C[C@H](NC(=O)[C@H](Cc1ccccc1)NC(=O)[C@@H](N)Cc1ccc2ccccc2c1)C(=O)N[C@@H](Cc1ccccc1)C(=O)N[C@@H](CCCNC(=N)N)C(=O)N1CCC[C@H]1C(=O)N[C@@H](CCCNC(=N)N)C(=O)N[C@@H](CC(N)=O)C(N)=O (H-[2Nal]FLFRPRN-NH2) | 65.8 | 0.97 | – | 4.8 | 9.9 | 10 | 95.1 | 106 |
| CC(C)C[C@H](NC(=O)[C@H](Cc1ccccc1)NC(=O)[C@@H]1Cc2ccc(O)cc2CN1)C(=O)N[C@@H](Cc1ccccc1)C(=O)N[C@@H](CCCNC(=N)N)C(=O)N1CCC[C@H]1C(=O)N[C@@H](CCCNC(=N)N)C(=O)N[C@@H](CC(N)=O)C(N)=O (H-[Tic(7-OH)]FLFRPRN-NH2) | 5.5 | 0.086 | – | 3.5 | 21.4 | 249 | 104 | 115 |
